UPR CHOP act: activators of apoptotic arm of unfolded protein response (CHOP); CHO-CHOP luciferase reporter, UPR activation, luminescence; percent of tunicamycin response over DMSO baseline; activation, % at 10 µM; actives 0.34% (n = 330,000); AID 449763;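 active = at 10 µM dose, activation of 40% or more, normalized to positive control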;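 note: 100% = tunicamycin at 10 µg/mL and 0% = DMSO alone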
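System: CHO-CHOP luciferase reporter cell line | Buffer or medium: F12 medium containing 10% fetal bovine serum | Doses: One dose, 10 µM in 0.5% DMSO | Times: 6 h compound exposure at 37 °C after overnight seeding | Signal: Luciferase luminescence | Read-out: % activation vs tunicamycin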
CHOP inhibitor: inhibitors of CHOP induction in ER stress response. CHO-K1 CHOP-promoter luciferase, tunicamycin-induced, 15-18 h. inhibition, % at 10 µM. actives 3.8% (n = 220,000);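 active = compounds that reduced the stress-induced luciferase reporter signal by more than about 70% of percent inhibition, limit read from the data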;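 note: 0% = tunicamycin plus vehicle and 100% = wells without tunicamycin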
Dynein cargo inh: blocks dynein driven cargo transport along microtubules; z-score, hits read low; actives 0.47% (n = 220,000); 3617.4 mouse cells, GR-EGFP nuclear translocation imaging; test concentration mostly 20 µM; stimulated with dexamethasone, 1 µM; hits give low values;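 active = plate z-score of nuclear minus cytoplasmic receptor signal below a set negative limit, without overly bright fluorescence or cell loss, cut at about -3.5 in these data, passing the limit was not always enough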;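 note: z-score of nuclear minus cytoplasmic ring GR-EGFP intensity difference per well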
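Buffer or medium: tet-free, stripped-serum medium; reagent: dexamethasone at 1.0 µM final, 30 min; incubation: 48 h induction, 1 h compound, 30 min dex at 37 °C; measured by: formaldehyde fixation, Hoechst nuclear stain, 10x automated fluorescence imaging; read-out: nuclear-to-cytoplasmic GR-EGFP distribution per well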
UPR XBP1 act: adaptive UPR (XBP1) activation; CHO-XBP1 luciferase reporter, IRE1-XBP1 UPR activation, luminescence; percent of tunicamycin response, DMSO as zero; activation, % at 20 µM; actives 0.33% (n = 330,000);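 active = versus positive control, 20 µM dose yields 30% or more activation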;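 note: 100% = tunicamycin at 10 µg/mL and 0% = DMSO only wells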
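Signal: luciferase luminescence; Assay system: CHO-XBP1 luciferase reporter cells; Amount: one thousand reporter cells per well; Dosing: 20 µM single concentration, DMSO 1%; Benchmarks: high control tunicamycin 10 µg/mL final, low control DMSO vehicle only; Schedule: 6 h compound exposure at 37 °C, 5% CO2; Evaluation: percent activation relative to tunicamycin reference.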
T cruzi repl: T. cruzi replication inhibition; T. cruzi beta-gal in NIH3T3, luminescence, 90 h; inhibition, % (concentration not given with the values); actives 1.4% (n = 300,000); AID 1885;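 active = mean inhibition across valid replicates above about 55%, limit read from the data; inconclusive = mean below that limit but half or more replicates reach it; inactive = mean below it, under half of replicates reach it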;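 note: signal also drops with host cell toxicity which is not excluded here; 0% = plate median of DMSO wells and 100% = zero luminescence signal; higher percent means less beta-gal luminescence so fewer parasites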
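System: Mouse NIH/3T3 fibroblasts infected with β-gal-expressing T. cruzi Tulahuen C4 | Quantity: NIH/3T3 cells, 5,000 per well | Reagent: 5000 reporter trypomastigotes per well | Dosing: Compound pinned at 50 nL/well, DMSO | Schedule: 3 h host attachment, then at least 90 h co-culture | Detection: GalScreen luminescence, 60 min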
Lmaj promast: reduces viability of Leishmania major promastigotes. inhibition, % at 10 µM. resazurin fluorescence viability. AID 1063. actives 9% (n = 200,000); in the data active = inhibition above about 50%;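 note: promastigotes grown with compound for 44 hours at 28 °C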
Dynein confirm: dynein cargo transport inhibition, confirmation; shares compounds with Dynein cargo inh; 3617.4 GR-EGFP nuclear translocation imaging, dexamethasone-induced; AID 463116; actives 69% (n = 1,000); calls only at 20 µM;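 active = inhibition of receptor movement into the nucleus at or above a set limit in both runs, with normal cell brightness and cell count; inconclusive = limit reached in only one run, brightness and count normal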;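 note: dexamethasone at 1 µM final in well for 30 min; nuclear minus cytoplasmic GR-EGFP mean intensity difference in channel 2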
The depositor's hits bear a star; i = inactive; ? = inconclusive; nt = no result shown; + = active, no number. The full list was thinned out, with hits kept by preference.

SMILES	UPR CHOP act	CHOP inhibitor	Dynein cargo inh	UPR XBP1 act	T cruzi repl	Lmaj promast	Dynein confirm
CCOc1ccc(CCNC(=O)COC(=O)CSc2ccccc2C)cc1OCC	3	nt	nt	-1	6	nt	nt
Cc1onc(-c2ccccc2)c1-c1nc2cc(Cl)ccc2c(=O)o1	0	1	-3.8*	26	2	nt	+
CN(Cc1ccc(Cl)s1)C(=O)CCl	17	105*	-5.7*	-5	59*	84*	+
COCCNC(=O)c1ccccc1NC(=O)CN(c1ccc2c(c1)OCO2)S(C)(=O)=O	1	22	-1	-3	0	-2	nt
O=C(OCCN1C(=O)c2cccc3c(N4CCOCC4)ccc(c23)C1=O)c1ccc(Cl)cc1Cl	nt	-39	-11	nt	26	5	+
CC(C)N1C(=O)/C(=C\c2nc3ccccc3c(=O)n2-c2ccccc2)c2ccccc21	nt	15	-5*	nt	71*	99*	+
N#CCCn1cc(C=C(C#N)C#N)c(-c2ccc(-c3ccccc3)cc2)n1	6	14	-4.1*	-2	4	41	?
CCOC(=O)CSC1=NC(=O)/C(=C/c2ccc(Br)cc2)S1	8	102*	-4.3*	4	2	-10	+
N#CC(C#N)=C1C=C2C=C(N3CCOCC3)CCC2CC1 (stereo unspecified)	nt	-19	-7*	nt	19	-4	+
COC(=O)c1cc(C(=O)c2cc(Cl)ccc2O)coc1=N	0	4	-0.22	-1	-3	-5	nt
CC(=O)NCC(=O)N(C)C(C(=O)Nc1ccc2c(c1)OCCO2)c1ccc(C)cc1 (stereo unspecified)	1	13	-1.2	-1	-4	-8	nt
Cc1cc(NC(=O)CCC(=O)N(CCC(C)C)C(C(=O)NC2CCCC2)c2ccccc2C)no1 (stereo unspecified)	2	nt	nt	0	8	nt	nt
COC(=O)N/N=C/c1cccs1	0	-8	0.35	1	-13	-5	nt
Cc1ccccc1N(C(=O)CNC(=O)c1ccco1)C(C(=O)NC1CCCC1)c1ccncc1 (stereo unspecified)	-1	nt	nt	-1	-2	nt	nt
CCN(CC)C(=O)c1cc(Cl)ccc1NC(=O)c1ccco1	0	9	-0.42	-1	6	nt	nt
CC(C)N1C(=O)/C(=C/c2nc3ccccc3c(=O)n2-c2ccccc2)c2ccccc21	5	16	-4.1*	11	77*	100*	+
Cc1ccc(/C=C2/C(=O)ON=C2c2ccccc2)o1	6	-36	-6*	20	10	nt	+
CN(C)CCOc1ccccc1-c1ccccc1	2	17	2.7	-1	2	6	nt
Cc1ccc(NC(=O)C(=Cc2ccc(C(=O)O)cc2)C(=O)Nc2ccc(C)cc2C)c(C)c1	40	-14	-6*	-2	0	nt	+
CCCS(=O)(=O)N1CCN(CCN2C(=O)c3cccc4cccc(c34)C2=O)CC1	0	-6	2.1	-3	15	11	nt
COc1cc(CNc2ccc(N3CCCC3)cc2)ccc1OCc1ccccc1F	nt	24	-0.49	nt	nt	2	nt
Cn1c(COc2ccccc2)nnc1SCC(=O)Nc1ccc(N2CCOCC2)c(Cl)c1	1	24	2.2	-1	17	-5	nt
O=C(CSc1nncn1-c1cccnc1)Nc1cccc(C(F)(F)F)c1	1	nt	nt	2	5	nt	nt
CCOc1ccc(S(=O)(=O)N2CCCC(C(=O)NCc3ccncc3)C2)cc1 (stereo unspecified)	-1	nt	nt	-4	2	nt	nt
Cc1c(OCC(=O)NCCN2CCOCC2)ccc2c1oc(=O)c1ccccc12	2	nt	nt	0	16	nt	nt
SMILES	UPR CHOP act	CHOP inhibitor	Dynein cargo inh	UPR XBP1 act	T cruzi repl	Lmaj promast	Dynein confirm
COc1ccc(NCc2cc3cc(OC)ccc3[nH]c2=O)cc1	1	-64	-0.15	1	-5	28	nt
O=C(CC1Sc2ncnn2C1=O)Nc1ccc(Cl)cc1 (stereo unspecified)	2	49	-3.6*	-2	-2	-7	i
CC(=O)N1c2ccccc2C(CBr)=CC1(C)C	1	-28	-5.2*	-2	-8	nt	i
COc1cc(/C=C(\C#N)c2ccccn2)ccc1OCC(=O)Nc1c(Cl)cccc1Cl	nt	4	-0.64	nt	nt	3	nt
Cc1ccc(NC(=O)c2ccc(OC(=O)COc3ccc(Cl)cc3C)cc2)cc1	2	12	-0.19	-1	-31	-7	nt
O=C(NCc1cccc2[nH]ccc12)C1CCC(=O)N(CCc2ccccc2)C1 (stereo unspecified)	1	nt	nt	-3	-10	nt	nt
O=[N+]([O-])c1ccc2c(c1)N([O-])C1(CCCCC1)[N+]2=O	nt	95*	-3.6*	nt	nt	nt	+
O=C(Nc1ccc(N2CCOCC2)c(S(=O)(=O)Nc2ccccc2Cl)c1)c1ccccc1	-3	nt	nt	-3	nt	nt	nt
CCOc1cc(CNCCCN2CCOCC2)cc(Br)c1OCc1ccccc1Cl	4	57	-5.1*	15	80*	101*	i
O=C(CCl)N(CCCNC(=O)C(F)(F)F)c1ccc([N+](=O)[O-])cc1	30	-220	-5*	3	-12	nt	+
O=[N+]([O-])c1cc(S(=O)(=O)C(F)(F)F)ccc1NCC1CCCO1 (stereo unspecified)	2	nt	nt	6	10	nt	nt
N#Cc1c(C(F)(F)F)cc(-c2ccccc2)nc1SCc1nc(N)nc(N2CCOCC2)n1	1	39	-3.8	1	6	-3	+
Cc1ccccc1CNc1nnnn1C	2	14	-0.79	-2	-5	-6	nt
Cc1ccc(C)c2nc3sc(C(=O)N4CCCc5ccccc54)c(N)c3cc12	-2	-5	-7.1	-3	66*	-2	i
O=C(NCCC1=CCCCC1)c1coc(=O)c(Br)c1	32	50	-6*	-5	-9	-4	?
CC(=O)Nc1ccc(S(=O)(=O)NCCC(=O)NNC(=O)c2ccccc2O)cc1	-1	nt	nt	-1	nt	nt	nt
Nc1c(C(=O)C2CC2)sc2nc(-c3cccs3)cc(C(F)(F)F)c12	-4	39	-5.6	1	-4	-3	i
O=C(Nc1ccccc1)c1nnsc1S(=O)c1ccc(Cl)cc1 (stereo unspecified)	-11	75*	-3.5*	-9	15	29	+
